Reference: PMC8494022 (Chemical Science, 2021)
pIC50: −log10 of the molar value. Blank lines part the entries; values can stand above or below the molecule they belong to.

Assays:
[1] = test system: CT26 cells; assay: Cellular uptake of FITC-labeled albumin with endocytosis inhibitors; type: cell-based, murine (Balb/c); settings: 1 h inhibitor pretreatment, uptake after 3 h
[2] = Pharmacokinetic of single dose in serum; type: in vivo, Balb/c mice
Summary of the method: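 Naive BALB/c mice (n = 4 per group) received a single i.v. dose equimolar to 9 mg kg−1 oxaliplatin. Serum was sampled between 0.08 h and 336 h, and serum versus blood clot was compared at 24 h. Platinum was quantified by ICP-MS and used for concentration–time curves, AUC and terminal elimination half-life.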

[3] = test system: CT26 tumors; assay: Allograft anticancer activity experiments; type: in vivo; settings: CT26-bearing BALB/c mice
Summary of the method: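 CT26 allografts in immune-competent BALB/c mice; test compounds and oxaliplatin given i.v. twice weekly for two weeks at doses equimolar to 9 mg kg−1 oxaliplatin. Body weight was followed. Tumor growth is reported as mean ± SEM and compared by two-way ANOVA. Overall survival was plotted as Kaplan–Meier curves and compared by log-rank test with Mantel–Cox posttest.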

[4] = test system: CT26 tumors; assay: Histological evaluation of treated tumors; type: in vivo, Balb/c mice; settings: tumors day 12, H&E-stained
Summary of the method: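 CT26-bearing BALB/c mice dosed i.v. twice weekly for two weeks, equimolar to 9 mg kg−1 oxaliplatin. Tumors were collected on day 12, 24 h after the last dose. Apoptotic and mitotic cells were counted in H&E sections. Percentages of cleaved caspase-3-positive and Ki-67-positive cells were scored by image analysis. One-way ANOVA with Dunnett's test.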

[5] = test system: CT26 cells; assay: Cellular platinum uptake determined by ICP-MS; type: cell-based, murine (Balb/c); settings: MβCD, CHP, EIPA 1 h pretreatment, uptake after 3 h
[6] = test system: CT26 cells; assay: Cytotoxicity, MTT-based cell viability assay; design: species or system murine (Balb/c)
Summary of the method: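 MTT-based viability of CT26 cells after 72 h drug exposure, alone or with 100 μM ascorbic acid co-treatment. Values are means ± SD of one representative experiment run in triplicates.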

[7] = cited from earlier work
[8] = Reduction kinetics with ascorbic acid by NMR; type: physicochemical; settings: 100 μM, ascorbic acid 10 eq., cell-free, pD 7.4, 37°C

Molecule: methyl-β-cyclodextrin [MßCD]
- impact on uptake of FITC-labeled albumin [1]: significantly reduced

Molecule: O=C1[O][Pt]2([NH][C@@H]3CCCC[C@H]3[NH]2)[O]C1=O [oxaliplatin]
- serum concentration at first sampling time point relative to KP2156 ([2]; 5 min, equimolar application): drastically lower than for KP2156
- total clearance relative to KP2156 ([2]; single i.v. dose): at least one order of magnitude higher than that of KP2156
- terminal elimination half-life (t ½) ([2]; single i.v. dose equimolar to 9 mg kg−1 oxaliplatin): 32.5 h
- impact on tumor growth ([3]; i.v. twice a week for two weeks, equimolar to 9 mg kg−1 oxaliplatin): significant activity
- day at which treated tumors progressed again ([3]; same scheme): ~15 days
- change of mitotic cells [4]: significant increase of mitotic cells
- impact of endocytosis inhibitors on cellular drug uptake [5]: neither accumulation of oxaliplatin nor KP2157 were affected by endocytosis inhibition
- impact of ascorbic acid co-treatment on activity (cell viability) ([6]; 100 μM AA, 72 h): no relevant impact
- pIC50 ([6]; after 72 h): ~5.46

Molecule: COc1cccc2c1C(=O)c1c(O)c3c(c(O)c1C2=O)C[C@@](O)(C(=O)CO)C[C@@H]3O[C@H]1C[C@H](N)[C@H](O)[C@H](C)O1 [doxorubicin]
- concentration in blood, share of the initial amount ([7]; 15 min after i.v. injection): less than 2%
- in vivo elimination half-life [7]: in the order of minutes

Molecule: CCN(c1nc(N)c(C(=O)NC(=N)N)nc1Cl)C(C)C [EIPA, 5-(N-ethyl-N-isopropyl)amiloride]
- impact on uptake of FITC-labeled albumin [1]: had no impact on albumin uptake

Molecule: COc1cccc2c1C(=O)c1c(O)c3c(c(O)c1C2=O)C[C@@](O)(/C(CO)=N/NC(=O)CCCCCN1C(=O)C=CC1=O)C[C@@H]3O[C@H]1C[C@H](N)[C@H](O)[C@H](C)O1 [aldoxorubicin]
- in vivo elimination half-life [7]: 2.3 h
- time at which tumor accumulation reached a plateau ([7]; no further increase during the next 24 h): 2 h

- time to complete reduction [8]: < 24 h
Molecule: CC(=O)[O][Pt]([NH2])([Cl])([Cl])([NH]C1CCCCC1)[O]C(C)=O [Satraplatin, satraplatin]
